Assay results as given in ChEMBL document CHEMBL3593170 (J Nat Prod, 2015).
Active and inactive are the calls of the source. The calls are words filed in the database; no cut-off is given here.

Molecular target: T1, Transient receptor potential cation channel subfamily V member 1 (Homo sapiens, UniProt Q8NER1)
T1 sequence (Q8NER1 whole entry): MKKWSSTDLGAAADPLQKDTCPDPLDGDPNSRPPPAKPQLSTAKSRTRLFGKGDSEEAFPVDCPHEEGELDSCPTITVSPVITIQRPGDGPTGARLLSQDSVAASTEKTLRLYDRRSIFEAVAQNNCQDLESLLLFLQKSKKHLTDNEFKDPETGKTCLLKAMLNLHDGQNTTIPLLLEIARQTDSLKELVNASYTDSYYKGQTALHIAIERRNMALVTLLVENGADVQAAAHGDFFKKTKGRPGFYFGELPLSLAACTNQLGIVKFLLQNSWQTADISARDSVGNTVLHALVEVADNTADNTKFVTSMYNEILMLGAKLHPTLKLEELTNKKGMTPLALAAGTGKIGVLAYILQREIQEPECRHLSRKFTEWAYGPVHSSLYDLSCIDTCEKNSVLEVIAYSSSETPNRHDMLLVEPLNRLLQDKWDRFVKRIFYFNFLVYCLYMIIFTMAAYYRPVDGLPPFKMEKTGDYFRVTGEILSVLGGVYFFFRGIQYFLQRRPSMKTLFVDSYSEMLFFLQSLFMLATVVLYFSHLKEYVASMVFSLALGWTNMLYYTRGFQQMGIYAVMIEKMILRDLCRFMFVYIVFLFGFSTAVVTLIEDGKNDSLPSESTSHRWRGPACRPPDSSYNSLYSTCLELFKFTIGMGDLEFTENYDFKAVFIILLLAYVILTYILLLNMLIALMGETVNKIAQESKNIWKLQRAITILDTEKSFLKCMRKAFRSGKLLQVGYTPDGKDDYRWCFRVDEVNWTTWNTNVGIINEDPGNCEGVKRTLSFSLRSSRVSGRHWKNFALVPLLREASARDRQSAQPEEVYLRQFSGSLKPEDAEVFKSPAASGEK
Experiment: Activation of human TRPV1 expressed in TREx-HEK cells by Fluo-4 AM dye-based Ca2+ imaging assay
Assay type: cell-based
Details: read-out: EC50
With `Oc1ccc(CN=C=S)cc1` the EC50 was 170 µM. In the case of `S=C=NCc1ccccc1` [BENZYL ISOTHIOCYANATE], the EC50 is reported as 223 µM. `CCC(C)N=C=S` (stereo not drawn) gave an EC50 of 100 µM. In the case of `CC(C)N=C=S` [ISOPROPYL ISOTHIOCYANATE], the EC50 is reported as 100 µM. `C=CCN=C=S` [ALLYL ISOTHIOCYANATE] showed an EC50 of 160 µM. For `S=C=NCCc1ccccc1` [PHENETHYLISOTHIOCYANATE], the EC50 was 180 µM.

Same assay, conditions: trex-hek
In the case of `CSCCCCCCN=C=S`, the EC50 is reported as “Not Active”.

Molecular target: T2, Transient receptor potential cation channel subfamily A member 1 (Homo sapiens, UniProt O75762)
T2 sequence (O75762 whole entry): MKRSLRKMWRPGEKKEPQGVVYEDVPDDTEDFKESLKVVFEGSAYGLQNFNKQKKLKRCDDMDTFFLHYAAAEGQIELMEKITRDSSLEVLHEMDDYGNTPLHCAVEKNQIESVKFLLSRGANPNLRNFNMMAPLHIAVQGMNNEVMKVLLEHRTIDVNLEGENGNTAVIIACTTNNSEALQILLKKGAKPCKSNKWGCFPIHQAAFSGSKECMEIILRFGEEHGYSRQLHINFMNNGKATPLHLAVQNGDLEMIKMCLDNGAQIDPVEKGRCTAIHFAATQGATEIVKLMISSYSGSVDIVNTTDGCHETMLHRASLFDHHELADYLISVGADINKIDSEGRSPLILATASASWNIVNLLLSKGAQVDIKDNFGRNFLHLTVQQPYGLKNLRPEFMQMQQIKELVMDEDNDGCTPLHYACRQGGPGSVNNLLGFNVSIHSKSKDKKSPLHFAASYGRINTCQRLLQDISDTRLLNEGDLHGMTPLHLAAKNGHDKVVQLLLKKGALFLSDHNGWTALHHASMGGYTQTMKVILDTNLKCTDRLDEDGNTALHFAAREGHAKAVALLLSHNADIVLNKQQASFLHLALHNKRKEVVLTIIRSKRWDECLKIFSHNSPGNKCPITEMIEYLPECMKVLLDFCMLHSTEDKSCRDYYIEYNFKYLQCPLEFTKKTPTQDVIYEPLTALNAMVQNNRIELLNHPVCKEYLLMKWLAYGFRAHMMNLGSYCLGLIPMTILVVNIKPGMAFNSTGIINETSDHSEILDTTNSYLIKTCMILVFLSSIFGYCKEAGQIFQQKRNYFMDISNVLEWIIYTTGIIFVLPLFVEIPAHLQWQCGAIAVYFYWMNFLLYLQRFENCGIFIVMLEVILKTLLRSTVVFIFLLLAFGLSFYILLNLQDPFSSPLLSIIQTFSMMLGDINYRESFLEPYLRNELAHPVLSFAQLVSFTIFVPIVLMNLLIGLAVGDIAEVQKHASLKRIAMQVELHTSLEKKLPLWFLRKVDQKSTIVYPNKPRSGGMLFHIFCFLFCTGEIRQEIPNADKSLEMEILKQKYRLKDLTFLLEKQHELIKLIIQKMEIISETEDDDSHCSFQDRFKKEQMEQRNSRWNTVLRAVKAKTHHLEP
Experiment: Activation of human TRPA1 expressed in TREx-HEK cells by Fluo-4 AM dye-based Ca2+ imaging assay
Assay type: cell-based
Details: not given
For `CSCCCCCCN=C=S`, the EC50 was 0.58 µM. With `Oc1ccc(CN=C=S)cc1` the EC50 was 20 µM. For `S=C=NCc1ccccc1` [BENZYL ISOTHIOCYANATE], the EC50 was 0.25 µM. In the case of `CCC(C)N=C=S` (stereo not drawn), the EC50 is reported as 0.68 µM. In the case of `CC(C)N=C=S` [ISOPROPYL ISOTHIOCYANATE], the EC50 is reported as 0.53 µM. Compound `S=C=NCCc1ccccc1` [PHENETHYLISOTHIOCYANATE] has an EC50 of 0.37 µM.

Molecular target: T2, Transient receptor potential cation channel subfamily A member 1
Experiment: Activation of human TRPA1 expressed in TREx-HEK cells at 1 uM by Fluo-4 AM dye-based Ca2+ imaging assay
Assay type: cell-based
Details: not given
In short: (§1)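 Tetracycline-induced (1 μg/mL, 24 h after seeding) TREx HEK cells stably expressing hTRPA1, or TREx HEK cells not expressing TRPA1; Fluo-4 AM 3 μM loading 1 h 37 °C; Ca2+ change read at 37 °C. Response as % of 5 μM ionomycin; mean ± SEM, n = 3−8.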
For `CSCCCCCCN=C=S`, the Activity was “Active”. In the case of `S=C=NCc1ccccc1` [BENZYL ISOTHIOCYANATE], the Activity is reported as “Active”. With `CCC(C)N=C=S` (stereo not drawn) the Activity was “Active”. In the case of `CC(C)N=C=S` [ISOPROPYL ISOTHIOCYANATE], the Activity is reported as “Active”. With `C=CCN=C=S` [ALLYL ISOTHIOCYANATE] the Activity was “Active”. With `S=C=NCCc1ccccc1` [PHENETHYLISOTHIOCYANATE] the Activity was “Active”.

Tested on: not listed separately
Experiment: Effect on Ca2+ response in TREx-HEK cells at 1 uM by Fluo-4 AM dye-based Ca2+ imaging assay
Assay type: ADME, cell-based
Details: human
In short: as §1
With `S=C=NCc1ccccc1` [BENZYL ISOTHIOCYANATE] the Activity was “Non-toxic”. With `CCC(C)N=C=S` (stereo not drawn) the Activity was “Non-toxic”. For `CC(C)N=C=S` [ISOPROPYL ISOTHIOCYANATE], the Activity was “Non-toxic”. In the case of `C=CCN=C=S` [ALLYL ISOTHIOCYANATE], the Activity is reported as “Non-toxic”. In the case of `S=C=NCCc1ccccc1` [PHENETHYLISOTHIOCYANATE], the Activity is reported as “Non-toxic”.

Molecular target: T2, Transient receptor potential cation channel subfamily A member 1
Experiment: Activation of human TRPA1 expressed in TREx-HEK cells at 1 uM in presence of TRPA1 antagonist HC030031 by Fluo-4 AM dye-based Ca2+ imaging assay
Assay type: cell-based
Details: not given
In short: as §1
With `CSCCCCCCN=C=S` the Activity was “inactive”. For `S=C=NCc1ccccc1` [BENZYL ISOTHIOCYANATE], the Activity was “inactive”. For `CCC(C)N=C=S` (stereo not drawn), the Activity was “inactive”. In the case of `CC(C)N=C=S` [ISOPROPYL ISOTHIOCYANATE], the Activity is reported as “inactive”. With `C=CCN=C=S` [ALLYL ISOTHIOCYANATE] the Activity was “inactive”. For `S=C=NCCc1ccccc1` [PHENETHYLISOTHIOCYANATE], the Activity was “inactive”.

Tested on: not listed separately
Experiment: Effect on Ca2+ response in TREx-HEK cells at 300 uM by Fluo-4 AM dye-based Ca2+ imaging assay
Assay type: ADME, cell-based
Details: human
In short: (§2)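 TREx HEK cells stably expressing hTRPV1 (tetracycline 1 μg/mL induction) or parental TREx HEK cells lacking TRPV1, Fluo-4 AM (3 μM, 1 h, 37 °C) loaded; compounds at 300 μM, capsazepine 30 μM co-added where stated; Ca2+ at 37 °C as % of 5 μM ionomycin; mean ± SEM, n = 3−7.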
With `Oc1ccc(CN=C=S)cc1` the Activity was “Non-toxic”. In the case of `S=C=NCc1ccccc1` [BENZYL ISOTHIOCYANATE], the Activity is reported as “Non-toxic”. With `CCC(C)N=C=S` (stereo not drawn) the Activity was “Non-toxic”. In the case of `CC(C)N=C=S` [ISOPROPYL ISOTHIOCYANATE], the Activity is reported as “Non-toxic”. In the case of `C=CCN=C=S` [ALLYL ISOTHIOCYANATE], the Activity is reported as “Non-toxic”. For `S=C=NCCc1ccccc1` [PHENETHYLISOTHIOCYANATE], the Activity was “Non-toxic”.

Molecular target: T1, Transient receptor potential cation channel subfamily V member 1
Experiment: Activation of human TRPV1 expressed in TREx-HEK cells at 300 uM by Fluo-4 AM dye-based Ca2+ imaging assay
Assay type: cell-based
Details: not given
In short: as §2
In the case of `CSCCCCCCN=C=S`, the Activity is reported as “inactive”. With `Oc1ccc(CN=C=S)cc1` the Activity was “Active”. In the case of `S=C=NCc1ccccc1` [BENZYL ISOTHIOCYANATE], the Activity is reported as “Active”. For `CCC(C)N=C=S` (stereo not drawn), the Activity was “Active”. With `CC(C)N=C=S` [ISOPROPYL ISOTHIOCYANATE] the Activity was “Active”. For `C=CCN=C=S` [ALLYL ISOTHIOCYANATE], the Activity was “Active”. In the case of `S=C=NCCc1ccccc1` [PHENETHYLISOTHIOCYANATE], the Activity is reported as “Active”.

Molecular target: T1, Transient receptor potential cation channel subfamily V member 1
Experiment: Activation of human TRPV1 expressed in TREx-HEK cells at 300 uM in presence of TRPV1 antagonist CPZ by Fluo-4 AM dye-based Ca2+ imaging assay
Assay type: cell-based
Details: not given
In short: as §2
With `Oc1ccc(CN=C=S)cc1` the Activity was “inactive”. With `S=C=NCc1ccccc1` [BENZYL ISOTHIOCYANATE] the Activity was “inactive”. In the case of `CCC(C)N=C=S` (stereo not drawn), the Activity is reported as “inactive”. With `CC(C)N=C=S` [ISOPROPYL ISOTHIOCYANATE] the Activity was “inactive”. With `C=CCN=C=S` [ALLYL ISOTHIOCYANATE] the Activity was “inactive”. With `S=C=NCCc1ccccc1` [PHENETHYLISOTHIOCYANATE] the Activity was “inactive”.

Molecular target: T2, Transient receptor potential cation channel subfamily A member 1
Experiment: Activation of human TRPA1 expressed in TREx-HEK cells by Fluo-4 AM dye-based Ca2+ imaging assay relative to 100 uM ITC
Assay type: cell-based
Details: not given
With `CSCCCCCCN=C=S` the max activation was 92%. With `Oc1ccc(CN=C=S)cc1` the max activation was 96%. For `S=C=NCc1ccccc1` [BENZYL ISOTHIOCYANATE], the max activation was 95%. `CCC(C)N=C=S` (stereo not drawn) showed a max activation of 88%. For `CC(C)N=C=S` [ISOPROPYL ISOTHIOCYANATE], the max activation was 82%. Work on `C=CCN=C=S` [ALLYL ISOTHIOCYANATE] yielded a max activation of 97%. Work on `S=C=NCCc1ccccc1` [PHENETHYLISOTHIOCYANATE] yielded a max activation of 94%.

Molecular target: T2, Transient receptor potential cation channel subfamily A member 1
Experiment: Activation of human TRPA1 expressed in TREx-HEK cells at 30 uM by Fluo-4 AM dye-based Ca2+ imaging assay
Assay type: cell-based
Details: not given
In short: as §1, with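 “°C. Compounds in DMSO, diluted in measuring buffer just before addition; 1 μM (30 μM for one compound); HC030031 30 μM co-added where stated.” for “°C.”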
With `Oc1ccc(CN=C=S)cc1` the Activity was “Active”.

Molecular target: T1, Transient receptor potential cation channel subfamily V member 1
Experiment: Activation of human TRPV1 expressed in TREx-HEK cells by Fluo-4 AM dye-based Ca2+ imaging assay relative to 10 uM capsaicin
Assay type: cell-based
Details: not given
For `CSCCCCCCN=C=S`, the max activation was “inactive”. `Oc1ccc(CN=C=S)cc1` showed a max activation of 63%. With `S=C=NCc1ccccc1` [BENZYL ISOTHIOCYANATE] the max activation was 49%. Compound `CCC(C)N=C=S` (stereo not drawn) has a max activation of 62%. In the case of `CC(C)N=C=S` [ISOPROPYL ISOTHIOCYANATE], the max activation is reported as 50%. Compound `C=CCN=C=S` [ALLYL ISOTHIOCYANATE] has a max activation of 25%. In the case of `S=C=NCCc1ccccc1` [PHENETHYLISOTHIOCYANATE], the max activation is reported as 43%.

Tested on: not listed separately
Experiment: Effect on Ca2+ response in TREx-HEK cells at 30 uM by Fluo-4 AM dye-based Ca2+ imaging assay
Assay type: ADME, cell-based
Details: human
In short: as §1, with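 “°C. Compounds in DMSO, diluted in measuring buffer just before addition; 1 μM (30 μM for one compound); HC030031 30 μM co-added where stated.” for “°C.”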
With `Oc1ccc(CN=C=S)cc1` the Activity was “Non-toxic”.

Molecular target: Transient receptor potential cation channel subfamily M member 8 (Mus musculus) (UniProt Q8R4D5)
Sequence (Q8R4D5 whole entry): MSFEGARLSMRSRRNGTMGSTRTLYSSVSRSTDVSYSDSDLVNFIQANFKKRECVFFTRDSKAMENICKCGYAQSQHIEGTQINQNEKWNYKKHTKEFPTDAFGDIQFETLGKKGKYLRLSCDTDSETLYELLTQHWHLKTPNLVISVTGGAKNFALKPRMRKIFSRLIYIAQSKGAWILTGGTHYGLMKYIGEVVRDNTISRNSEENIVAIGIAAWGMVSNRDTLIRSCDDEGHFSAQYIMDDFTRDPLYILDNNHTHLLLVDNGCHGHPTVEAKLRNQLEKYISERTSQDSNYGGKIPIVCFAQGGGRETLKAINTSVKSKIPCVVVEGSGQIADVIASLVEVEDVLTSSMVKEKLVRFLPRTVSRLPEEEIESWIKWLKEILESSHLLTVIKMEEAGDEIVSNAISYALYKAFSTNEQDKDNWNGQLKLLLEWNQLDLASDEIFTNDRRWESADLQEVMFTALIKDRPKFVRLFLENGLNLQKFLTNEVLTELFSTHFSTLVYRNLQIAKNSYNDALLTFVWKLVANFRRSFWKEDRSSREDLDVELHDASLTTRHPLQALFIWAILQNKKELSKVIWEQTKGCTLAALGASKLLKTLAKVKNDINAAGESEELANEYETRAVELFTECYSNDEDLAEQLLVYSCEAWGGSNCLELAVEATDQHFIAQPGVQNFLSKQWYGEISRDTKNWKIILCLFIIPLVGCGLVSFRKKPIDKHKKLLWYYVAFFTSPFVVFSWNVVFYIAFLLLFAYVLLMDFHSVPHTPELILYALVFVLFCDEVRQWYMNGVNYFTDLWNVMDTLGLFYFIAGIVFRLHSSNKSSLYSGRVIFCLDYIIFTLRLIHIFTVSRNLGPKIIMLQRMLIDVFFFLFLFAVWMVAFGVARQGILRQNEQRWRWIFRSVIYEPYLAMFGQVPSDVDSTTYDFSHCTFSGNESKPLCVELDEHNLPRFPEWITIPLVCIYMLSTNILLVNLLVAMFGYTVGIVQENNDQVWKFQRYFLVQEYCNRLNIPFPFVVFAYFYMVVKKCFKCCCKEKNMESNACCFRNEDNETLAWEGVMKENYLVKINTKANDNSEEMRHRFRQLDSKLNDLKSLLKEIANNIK
Experiment: Agonist activity at mouse TRPM8 expressed in TREx-HEK cells at 300 uM by Fluo-4 AM dye-based Ca2+ imaging assay
Assay type: cell-based
Details: not given
In short: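 Mouse TRPM8 stably expressed in TREx HEK cells, induced with 1 μg/mL tetracycline; Fluo-4 AM 3 μM loading, 1 h, 37 °C; compounds 300 μM freshly diluted from DMSO; Ca2+ change read at 37 °C; ionomycin 5 μM for maximum fluorescence; menthol 100 μM agonist control, BCTC 10 μM antagonist.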
In the case of `CSCCCCCCN=C=S`, the Activity is reported as “inactive”. For `Oc1ccc(CN=C=S)cc1`, the Activity was “inactive”. With `S=C=NCc1ccccc1` [BENZYL ISOTHIOCYANATE] the Activity was “inactive”. With `CCC(C)N=C=S` (stereo not drawn) the Activity was “inactive”. In the case of `CC(C)N=C=S` [ISOPROPYL ISOTHIOCYANATE], the Activity is reported as “inactive”. With `C=CCN=C=S` [ALLYL ISOTHIOCYANATE] the Activity was “inactive”. In the case of `S=C=NCCc1ccccc1` [PHENETHYLISOTHIOCYANATE], the Activity is reported as “inactive”.

Molecular target: T2, Transient receptor potential cation channel subfamily A member 1
Experiment: Activation of human TRPA1 expressed in TREx-HEK cells at 30 uM in presence of TRPA1 antagonist HC030031 by Fluo-4 AM dye-based Ca2+ imaging assay
Assay type: cell-based
Details: not given
For `Oc1ccc(CN=C=S)cc1`, the Activity was “inactive”.
